In ChEMBL document CHEMBL3400136, “Design and synthesis of new potassium channel activators derived from the ring opening of diazoxide: study of their vasodilatory effect, stimulation of elastin synthesis and inhibitory effect on insulin release” (Bioorg Med Chem, 2015):
Active and inactive are the calls of the source. The rule behind the calls is not given here.

How the values were obtained:
Thoracic aorta [1] = experiment: Vasorelaxant activity in Wistar rat endothelium thoracic aortic ring assessed as inhibition of 30 mM KCl-induced contraction; format: functional, tissue-based
In short: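 Rings from adult Wistar rat thoracic aorta, with or without endothelium, under 1.5 g tension in oxygenated physiological solution at 37 °C, pH 7.36. Contraction by 30 mM KCl after 60 min equilibration, then cumulative drug to maximal relaxation. EC50 = concentration giving 50% relaxation of KCl contraction; mean ± sem.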

Thoracic aorta [2] = experiment: Vasorelaxant activity in Wistar rat thoracic aortic ring assessed as inhibition of KCl-induced contraction in presence of glibenclamide; format: functional, tissue-based
In short: (§1)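 Thoracic aorta rings (2–3 mm) from adult Wistar rats, held at 1.5 g tension in Krebs-type solution pH 7.36, 37 °C, O2/CO2 95:5. After 60 min equilibration, contracted with 30 or 80 mM KCl, some with 10 µM glibenclamide. Cumulative drug additions to maximal relaxation; isometric tension by force transducer. Relaxation as % of KCl contraction; EC50 from concentration-response curves; mean ± sem, n experiments.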

Thoracic aorta [3] = experiment: Vasorelaxant activity in Wistar rat thoracic aortic ring assessed as inhibition of 80 mM KCl-induced contraction; format: functional, tissue-based; in short: as §1
Rattus norvegicus [4] = species on record: Rattus norvegicus; experiment: Activation of ATP-sensitive potassium channel in Wistar rat thoracic aortic ring assessed as rightward shift; format: tissue-based; conditions: Aorta; in short: as §1
Thoracic aorta [5] = experiment: Vasorelaxant activity in Wistar rat thoracic aortic ring assessed as inhibition of 30 mM KCl-induced contraction; format: functional, tissue-based; in short: as §1
Rattus norvegicus [6] = species on record: Rattus norvegicus; experiment: Activation of ATP-sensitive potassium channel in Wistar rat pancreatic islets assessed as inhibition of 16.7 mM of glucose-induced insulin secretion by measuring residual insulin secretion at 50 uM after 90 mins relative to control
In short: (§2)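 Islets from adult fed Wistar rats, groups of 10. Preincubated 30 min at 37 °C in bicarbonate salt medium with 2.8 mM glucose and 0.5% dialysed albumin, gassed O2/CO2 95:5. Then 90 min at 37 °C in same medium with 16.7 mM glucose plus drug. Insulin by radioimmunoassay against rat insulin standard, expressed as % of drug-free 16.7 mM glucose control.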

Rattus norvegicus [7] = species on record: Rattus norvegicus; experiment: Activation of ATP-sensitive potassium channel in Wistar rat pancreatic islets assessed as inhibition of 16.7 mM of glucose-induced insulin secretion by measuring residual insulin secretion at 10 uM after 90 mins relative to control; in short: as §2
Rattus norvegicus [8] = experiment: Activation of ATP-sensitive potassium channel in Wistar albino rat assessed as effect on blood glucose at 50 mg/kg, po; format: functional, organism-based; parameters: dose 50 mg/kg
In short: (§3)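 Adult fed Wistar albino rats, conscious, free access to water and standard pellet diet, held in a small cabinet from 60 min before sampling. Single oral dose in DMSO (0.2 mL) at time zero; controls got DMSO alone. Tail blood drop at 0, 1, 2, 3 and 4 h, glucose by reagent strip and glucometer. Mean ± sem, n = 3 rats.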

Homo sapiens [9] = species on record: Homo sapiens; experiment: Activation of ATP-sensitive potassium channel in vascular smooth muscle cells (unknown origin) assessed as increase in elastin production after 48 hrs by ELISA
In short: (§4)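 Primary aortic smooth muscle cells serum-starved overnight in 1% FCS-DMEM, seeded 25,000 cells/well and adhered overnight. Compounds in DMSO (final <1%) for 48 h, some wells with 10 µM glibenclamide throughout. Controls were DMSO alone, 1 mM minoxidil in water, or diazoxide. Cells fixed in 4% paraformaldehyde, extracellular elastin by anti-elastin ELISA with HRP secondary, read by absorbance. n = 3–4 from different cultures; ANOVA.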

Homo sapiens [10] = species on record: Homo sapiens; experiment: Activation of ATP-sensitive potassium channel in vascular smooth muscle cells (unknown origin) assessed as increase in elastin production at 100 uM after 48 hrs by ELISA; in short: as §4
Homo sapiens [11] = species on record: Homo sapiens; experiment: Activation of ATP-sensitive potassium channel in vascular smooth muscle cells (unknown origin) assessed as increase in elastin production at 10 to 100 uM after 48 hrs by ELISA in presence of glibenclamide; in short: as §4
Homo sapiens [12] = species on record: Homo sapiens; experiment: Activation of ATP-sensitive potassium channel in vascular smooth muscle cells (unknown origin) assessed as increase in elastin production at 100 uM after 48 hrs by ELISA
[13] = Dissociation constant, pKa of the compound by UV-Visible spctrophotometry; format: physicochemical
In short: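 UV–visible spectra recorded at ambient temperature in borate and phosphate buffers from pH 3 to 10, using neutral and ionic species references in 0.1 N HCl and 0.1 N NaOH. Exact pH measured for each spectrum. pKa calculated by the Albert–Serjeant formula.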

Rattus norvegicus [14] = experiment: Hyperglycemic effect in Wistar albino rat assessed as effect on blood glucose at 50 mg/kg, po; format: functional, organism-based; parameters: dose 50 mg/kg; in short: as §3
Homo sapiens [15] = species on record: Homo sapiens; experiment: Activation of ATP-sensitive potassium channel in vascular smooth muscle cells (unknown origin) assessed as increase in elastin production at 50 uM after 48 hrs by ELISA
In short: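 Primary aortic smooth muscle cells were serum-starved overnight in 1% FCS-DMEM, seeded at 25,000 cells/well and left to adhere overnight. They were then exposed for 48 h in 1% FCS-DMEM to compound in DMSO (final DMSO <1%). Cells were fixed in 4% paraformaldehyde, blocked with 2% BSA, then labelled with anti-elastin antibody (1:1000) and HRP secondary (1:50,000). The reaction was stopped with sulfuric acid and absorbance read. Negative control was DMSO; positive control was 1 mM minoxidil.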

Homo sapiens [16] = species on record: Homo sapiens; experiment: Activation of ATP-sensitive potassium channel in vascular smooth muscle cells (unknown origin) assessed as increase in elastin production at 10 to 100 uM after 48 hrs by ELISA; in short: as §4
Rattus norvegicus [17] = experiment: Hypoglycemic effect in Wistar albino rat assessed as effect on blood glucose at 0.25 mg/kg, po; format: functional, organism-based; parameters: dose 0.25 mg/kg; in short: as §3
Homo sapiens [18] = species on record: Homo sapiens; experiment: Activation of ATP-sensitive potassium channel in vascular smooth muscle cells (unknown origin) assessed as increase in elastin production at 10 to 20 uM after 48 hrs by ELISA; in short: as §4

## CCNC(=O)NC(=O)c1ccccc1OC
Thoracic aorta [1]
  EC50: > 100 µM

## CCC(C)NC(=O)NC(=O)c1ccccc1OCc1ccccc1 (stereo not given)
Thoracic aorta [1]
  EC50: 12.2 µM
Thoracic aorta [2]
  EC50: 20.2 µM
Thoracic aorta [3]
  EC50: 45.6 µM
Rattus norvegicus [4]
  Activity: Dose-dependent effect
Thoracic aorta [5]
  EC50: 15.3 µM
Rattus norvegicus [6]
  Activity: 21.4%
Rattus norvegicus [7]
  Activity: 90.1%
Rattus norvegicus [8]
  Activity: inactive
Homo sapiens [9]
  Activity: Dose-dependent effect
Homo sapiens [10]
  Activity: 30%
Homo sapiens [11]
  Activity: inactive
Homo sapiens [12]
  Activity: 30%

## CCOc1ccc(Cl)cc1S(=O)(=O)NC(=S)Nc1ccc(F)cc1
Thoracic aorta [1]
  EC50: > 300 µM

## COc1ccccc1C(=O)NC(=S)NCc1ccccc1
Thoracic aorta [1]
  EC50: 47.2 µM

## CCC(C)NC(=O)NC(=O)c1ccccc1OC (stereo not given)
Thoracic aorta [1]
  EC50: 31.8 µM

## CCOc1ccc(Cl)cc1S(=O)(=O)NC(=O)Nc1ccccc1
Thoracic aorta [1]
  EC50: > 300 µM

## CCCOc1ccccc1C(=O)NC(=O)NC1CCCCC1
Thoracic aorta [1]
  EC50: 58.2 µM

## COc1ccc(Cl)cc1S(=O)(=O)NC(=S)NCc1ccccc1
Thoracic aorta [1]
  EC50: > 300 µM

## COc1ccc(F)cc1S(=O)(=O)NC(=O)NC(C)C
Thoracic aorta [1]
  EC50: > 300 µM
[13]
  pKa: 5.52

## CCNC(=S)NS(=O)(=O)c1cc(Cl)ccc1OC
Thoracic aorta [1]
  EC50: > 300 µM

## COc1ccc(Cl)cc1S(=O)(=O)NC(=O)NC(C)C
Thoracic aorta [1]
  EC50: > 300 µM
[13]
  pKa: 5.65

## CC1=Nc2ccc(Cl)cc2S(=O)(=O)N1 [DIAZOXIDE]
Thoracic aorta [3]
  EC50: > 300 µM
Rattus norvegicus [6]
  Activity: 28.8%
Rattus norvegicus [7]
  Activity: 70%
Rattus norvegicus [14]
  Activity: Active
Homo sapiens [15]
  Activity: 67%

## COc1ccc(Cl)cc1S(=O)(=O)NC(=O)NC1CCCCC1
Thoracic aorta [1]
  EC50: > 300 µM
[13]
  pKa: 5.46

## CCNC(=S)NC(=O)c1ccccc1OC
Thoracic aorta [1]
  EC50: 15.2 µM
Thoracic aorta [2]
  EC50: 28.2 µM
Thoracic aorta [3]
  EC50: 57.1 µM
Thoracic aorta [5]
  EC50: 17.4 µM
Rattus norvegicus [6]
  Activity: 99.6%
Rattus norvegicus [7]
  Activity: 94.1%
Homo sapiens [16]
  Activity: inactive

## CCOc1ccc(Cl)cc1S(=O)(=O)NC(=O)NC1CCCCC1
Thoracic aorta [1]
  EC50: > 300 µM

## CCCCCNC(=O)NC(=O)c1ccccc1OCc1ccccc1
Thoracic aorta [1]
  EC50: 17.3 µM

## COc1ccccc1C(=O)NC(=S)Nc1ccccc1
Thoracic aorta [1]
  EC50: 34.5 µM

## COc1ccccc1C(=O)NC(=S)NC(C)C
Thoracic aorta [1]
  EC50: 18.6 µM
Thoracic aorta [2]
  EC50: 28.1 µM
Thoracic aorta [3]
  EC50: 38.1 µM
Thoracic aorta [5]
  EC50: 15.7 µM
Rattus norvegicus [6]
  Activity: 105%
Rattus norvegicus [7]
  Activity: 90.9%
Homo sapiens [9]
  Activity: Dose-dependent effect
Homo sapiens [10]
  Activity: 30%
Homo sapiens [11]
  Activity: inactive
Homo sapiens [12]
  Activity: 30%

## O=C(NC(=O)c1ccccc1OCc1ccccc1)NC1CCCCC1
Thoracic aorta [1]
  EC50: 33.8 µM

## CC(C)NC(=O)NC(=O)c1ccccc1OCc1ccccc1
Thoracic aorta [1]
  EC50: 26.8 µM

## CCCOc1ccccc1C(=O)NC(=S)NCc1ccccc1
Thoracic aorta [1]
  EC50: 71.1 µM

## CCOc1ccc(Cl)cc1S(=O)(=O)NC(=O)NC(C)C
Thoracic aorta [1]
  EC50: > 300 µM

## O=C(NC(=S)NCc1ccccc1)c1ccccc1OCc1ccccc1
Thoracic aorta [1]
  EC50: > 100 µM

## CCOc1ccc(Cl)cc1S(=O)(=O)NC(=S)NCc1ccccc1
Thoracic aorta [1]
  EC50: > 300 µM

## O=C(NCc1ccccc1)NC(=O)c1ccccc1OCc1ccccc1
Thoracic aorta [1]
  EC50: 21.1 µM

## CCCOc1ccccc1C(=O)NC(=S)Nc1ccccc1
Thoracic aorta [1]
  EC50: 16.5 µM
Thoracic aorta [2]
  EC50: 64.9 µM
Thoracic aorta [3]
  EC50: 121 µM
Thoracic aorta [5]
  EC50: 12 µM
Rattus norvegicus [6]
  Activity: 44.9%
Rattus norvegicus [7]
  Activity: 83.8%
Rattus norvegicus [8]
  Activity: inactive

## COc1ccccc1C(=O)NC(=O)Nc1ccccc1
Thoracic aorta [1]
  EC50: 26.7 µM

## COc1ccccc1C(=O)NC(=O)NC(C)C
Thoracic aorta [1]
  EC50: 91.4 µM

## COc1ccc(Cl)cc1C(=O)NCCc1ccc(S(=O)(=O)NC(=O)NC2CCCCC2)cc1
Rattus norvegicus [17]
  Activity: Active

## COc1ccccc1C(=O)NC(=O)NC1CCCCC1
Thoracic aorta [1]
  EC50: 35.9 µM

## CCNC(=O)NC(=O)c1ccccc1OCc1ccccc1
Thoracic aorta [1]
  EC50: 16.7 µM
Thoracic aorta [2]
  EC50: 38 µM
Thoracic aorta [3]
  EC50: 36.6 µM
Thoracic aorta [5]
  EC50: 17.2 µM
Rattus norvegicus [6]
  Activity: 113%
Rattus norvegicus [7]
  Activity: 110%
Homo sapiens [18]
  Activity: inactive

## COc1ccc(Cl)cc1S(=O)(=O)NC(=O)Nc1ccc(F)cc1
Thoracic aorta [1]
  EC50: > 300 µM

## COc1ccc(Cl)cc1S(=O)(=O)NC(=O)Nc1ccccc1
Thoracic aorta [1]
  EC50: > 300 µM
[13]
  pKa: 4.5

## CCCOc1ccccc1C(=O)NC(=O)Nc1ccccc1
Thoracic aorta [1]
  EC50: 59.6 µM

## CCOc1ccc(Cl)cc1S(=O)(=O)NC(=S)NC(C)C
Thoracic aorta [1]
  EC50: > 300 µM

## CCC(C)NC(=S)NC(=O)c1ccccc1OC (stereo not given)
Thoracic aorta [1]
  EC50: 36.6 µM

## COc1ccc(Cl)cc1S(=O)(=O)NC(=S)NC(C)C
Thoracic aorta [1]
  EC50: > 300 µM
[13]
  pKa: 5.74

## COc1ccc(F)cc1S(=O)(=O)NC(=S)NC(C)C
Thoracic aorta [1]
  EC50: > 300 µM
